Entries after “also recorded” stand apart in the source; their conditions may differ.
Key:
T11/TP53−/− tumors = assay: Short-term tumor volume response, T11/TP53-/- OST; format: in vivo, mice (BALB/c); details: T11/TP53−/− model, 14-day treatment
C3(1)-T-antigen tumors = assay: Short-term tumor volume response, C3; format: in vivo, mice (FVB/n); details: C3(1)-T-antigen model; for Tumor response (change in tumor volume), in words: 21-day treatment
In short: (§1)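 FVB/n transgenic mice bred in-house, enrolled at spontaneous mammary tumor onset (~0.5 cm), randomized to treatment or untreated control groups. Injectable agents given i.p. once weekly, three doses over 21 days; oral agents milled into chow, given continuously; combinations at single-agent doses. Caliper and/or ultrasound measurements; volume = (width)² × length/2; response = percent volume change at day 21.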

MMTV-Neu tumors [1] = assay: Short-term tumor volume response, MMTV-Neu GEMM; format: in vivo, mice (FVB/n); details: MMTV-Neu model; for Tumor response (change in tumor volume), in words: 21-day treatment
In short: as §1

MMTV-Neu tumors [2] = assay: Overall survival of tumor-bearing mice, MMTV-Neu; format: in vivo, mice (FVB/n); details: MMTV-Neu model, single agent
[3] = Paclitaxel pharmacokinetics in plasma and tumor; format: in vivo, transgenic FVB/n mice bearing the MMTV-Neu transgene

## N.N.O=C([O-])C1(C(=O)[O-])CCC1.[Pt+2] [carboplatin, Carboplatin]
T11/TP53−/− tumors
  Tumor response (change in tumor volume), in words: modest but significant responses
C3(1)-T-antigen tumors
  Tumor response (change in tumor volume), in words: modest but significant responses
MMTV-Neu tumors [1]
  Tumor response (change in tumor volume), in words: modest but significant responses

## C#Cc1cccc(Nc2ncnc3cc(OCCOC)c(OCCOC)cc23)c1 [erlotinib]
MMTV-Neu tumors [2]
  Extension of lifespan, in words: to some extent
C3(1)-T-antigen tumors
  Subset of treated mice showing potent activity: ~40%
MMTV-Neu tumors [1]
  Tumor response (change in tumor volume), in words: highly effective

## CS(=O)(=O)CCNCc1ccc(-c2ccc3ncnc(Nc4ccc(OCc5cccc(F)c5)c(Cl)c4)c3c2)o1 [lapatinib]
MMTV-Neu tumors [2]
  Extension of lifespan, in words: greatly extended lifespan
MMTV-Neu tumors [2]; untreated median 29 days
  Median survival: 154 days
T11/TP53−/− tumors
  Tumor response (change in tumor volume), in words: neither erlotinib nor lapatinib were effective
C3(1)-T-antigen tumors
  Tumor response (change in tumor volume), in words: ineffective
MMTV-Neu tumors [1]
  Tumor response (change in tumor volume), in words: exceptional efficacy; also recorded: highly effective; also recorded: complete tumor regression
MMTV-Neu tumors [1]; all tumors
  Tumor regression: ~100%

## CC(=O)O[C@H]1C(=O)[C@@]2(C)[C@H]([C@H](OC(=O)c3ccccc3)[C@]3(O)C[C@H](OC(=O)[C@H](O)[C@@H](NC(=O)c4ccccc4)c4ccccc4)C(C)=C1C3(C)C)[C@]1(OC(C)=O)CO[C@@H]1C[C@@H]2O [paclitaxel]
T11/TP53−/− tumors
  Tumor response (change in tumor volume), in words: no response
C3(1)-T-antigen tumors
  Tumor response (change in tumor volume), in words: no response
[3]; FVB/n (MMTV-Neu transgenic), mouse, plasma, ip, 10 mg/kg
  AUC(0-inf): 6300 ng·h/mL
[3]; single IP dose 10 mg/kg, MMTV-Neu mice, tumor
  AUC0-∞ in tumor: 42.4 µg·h/g
MMTV-Neu tumors [1]
  Tumor response (change in tumor volume), in words: no response
